In paper PMC4910733 (Oncoimmunology, 2015):
pIC50: −log10 of the molar value.

What was measured:
[1] = tested on: HL cell lines, isolated MSC; assay: Toxicity by mitochondrial potential; assay type: cell-based, human; details: for toxic effect (mitochondrial potential, JC-1): HL cell lines or isolated MSC, 2.5 up to 10 μM, 48, 72 and 96 h (not shown)
[2] = tested on: NK cell killing of HL cell lines (L428, L540, KMH2); assay type: cell-based, human; details: L428 and L540 treated 24 h at 10 μM, E:T 10:1
Outline: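 NK cells purified to >96%, stimulated with 0.5 µg/mL PHA plus 10 ng/mL rIL-2, then cultured 15 d in RPMI1640 with 10% FCS and rIL-2; n = 6. Target HL cells were pre-exposed 24 h to medium, DMSO or test compound (10 µM). 4-h 51Cr release at E:T 10:1. Some effectors received anti-NKG2D mAb (5 µg/mL) or isotype control. Specific lysis = (experimental − spontaneous)/(maximum − spontaneous).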

[3] = biological target: MMP-9 (Homo sapiens, UniProt P14780); assay: MMP inhibition assay; assay type: biochemical; details: read-out: MMP9 IC50; average of three determinations, SD <10%
Sequence of MMP-9 (P14780 107-707 limits assumed): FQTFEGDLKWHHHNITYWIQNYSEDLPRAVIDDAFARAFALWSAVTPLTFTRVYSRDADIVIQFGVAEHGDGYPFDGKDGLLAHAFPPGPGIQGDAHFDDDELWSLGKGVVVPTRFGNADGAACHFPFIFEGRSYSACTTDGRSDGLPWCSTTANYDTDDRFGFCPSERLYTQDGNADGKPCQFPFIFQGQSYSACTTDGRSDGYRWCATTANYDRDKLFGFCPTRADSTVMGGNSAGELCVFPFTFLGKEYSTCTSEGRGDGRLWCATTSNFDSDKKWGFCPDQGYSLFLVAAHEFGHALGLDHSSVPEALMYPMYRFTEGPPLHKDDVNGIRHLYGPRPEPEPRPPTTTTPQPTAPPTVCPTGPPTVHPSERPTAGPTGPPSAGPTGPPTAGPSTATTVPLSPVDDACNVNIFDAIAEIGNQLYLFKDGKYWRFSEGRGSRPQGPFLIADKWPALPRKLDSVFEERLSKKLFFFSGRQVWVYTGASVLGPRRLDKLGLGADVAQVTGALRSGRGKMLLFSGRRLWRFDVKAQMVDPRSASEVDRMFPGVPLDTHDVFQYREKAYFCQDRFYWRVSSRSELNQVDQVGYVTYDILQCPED
Outline: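 APMA-activated MMP-9 (1 mM, 1 h, 37°C), 1.3 nM final, was preincubated with test compound 3 h at 25°C in 50 mM Tris pH 7.5, 150 mM NaCl, 10 mM CaCl2, 0.05% Brij-35, 1% DMSO. Fluorogenic substrate Mca-Lys-Pro-Leu-Gly-Leu-Dap(Dnp)-Ala-Arg-NH2 at 2 µM final. Cleavage monitored (ex 325/em 400 nm) every 15 s for 20 min, in duplicate. IC50 via vi/vo = 1/(1+[I]/IC50).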

[4] = biological target: T1, Recombinant human ADAM10 (Homo sapiens, UniProt O14672); assay: In vitro enzymatic inhibition assay; assay type: biochemical; details: read-out: ADAM10 IC50; average of three determinations, SD <10%
T1 sequence (O14672 214-748): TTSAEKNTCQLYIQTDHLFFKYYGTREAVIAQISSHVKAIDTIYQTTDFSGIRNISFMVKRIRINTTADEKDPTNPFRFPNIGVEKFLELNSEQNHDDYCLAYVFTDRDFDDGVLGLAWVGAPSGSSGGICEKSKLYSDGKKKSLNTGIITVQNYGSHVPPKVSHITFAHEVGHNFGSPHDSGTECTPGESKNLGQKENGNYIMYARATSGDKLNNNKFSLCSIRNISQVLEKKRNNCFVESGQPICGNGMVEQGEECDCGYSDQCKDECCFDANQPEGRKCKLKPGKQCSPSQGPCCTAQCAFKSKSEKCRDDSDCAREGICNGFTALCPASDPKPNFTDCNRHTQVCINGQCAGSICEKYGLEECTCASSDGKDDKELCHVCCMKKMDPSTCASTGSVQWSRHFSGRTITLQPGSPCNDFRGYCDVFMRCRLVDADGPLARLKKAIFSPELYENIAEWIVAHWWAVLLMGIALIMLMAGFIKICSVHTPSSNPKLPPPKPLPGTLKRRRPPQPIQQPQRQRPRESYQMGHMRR

[5] = biological target: Recombinant human MMP-14 catalytic domain (Homo sapiens, UniProt P50281); assay: MMP inhibition assay; assay type: biochemical; details: read-out: MMP14 IC50; average of three determinations, SD <10%
Outline: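 Recombinant human MMP-14 catalytic domain (1.0 nM final) was preincubated 3 h at 25°C with test compound in 50 mM Tris pH 7.5, 150 mM NaCl, 10 mM CaCl2, 0.05% Brij-35, 1% DMSO. Substrate Mca-Lys-Pro-Leu-Gly-Leu-Dap(Dnp)-Ala-Arg-NH2 at 2 µM final. Fluorescence (ex 325/em 400 nm) read every 15 s for 20 min, in duplicate. IC50 from vi/vo = 1/(1+[I]/IC50).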

[6] = biological target: T2, MMP-2 (Homo sapiens, UniProt P08253); assay: MMP inhibition assay; assay type: biochemical; details: read-out: MMP2 IC50; average of three determinations, SD <10%
T2 sequence (P08253 110-660): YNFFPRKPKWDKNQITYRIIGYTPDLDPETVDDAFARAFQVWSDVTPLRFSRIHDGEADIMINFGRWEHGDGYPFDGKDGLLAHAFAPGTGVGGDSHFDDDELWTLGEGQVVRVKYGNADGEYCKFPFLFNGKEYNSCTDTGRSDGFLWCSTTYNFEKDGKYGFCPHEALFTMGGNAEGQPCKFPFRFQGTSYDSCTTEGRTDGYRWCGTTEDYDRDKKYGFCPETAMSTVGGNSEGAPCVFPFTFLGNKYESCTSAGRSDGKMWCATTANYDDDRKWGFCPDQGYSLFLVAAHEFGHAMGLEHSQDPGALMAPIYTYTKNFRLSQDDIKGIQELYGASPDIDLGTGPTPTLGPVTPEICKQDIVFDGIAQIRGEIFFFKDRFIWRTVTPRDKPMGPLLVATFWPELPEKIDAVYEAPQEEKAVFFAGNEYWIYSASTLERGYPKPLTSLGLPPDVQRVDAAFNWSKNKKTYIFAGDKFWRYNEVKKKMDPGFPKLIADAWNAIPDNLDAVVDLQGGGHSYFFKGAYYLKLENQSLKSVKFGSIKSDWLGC
Outline: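 Pro-MMP-2 was activated with APMA 2 mM, 1 h, 37°C. Enzyme (0.56 nM final) and test compound were incubated 3 h at 25°C in 50 mM Tris pH 7.5, 150 mM NaCl, 10 mM CaCl2, 0.05% Brij-35, 1% DMSO. Mca-Lys-Pro-Leu-Gly-Leu-Dap(Dnp)-Ala-Arg-NH2 at 2 µM final. Fluorescence (ex 325/em 400 nm) recorded every 15 s for 20 min, in duplicate. IC50 from vi/vo = 1/(1+[I]/IC50).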

`CNC(=O)[C@@H](NC(=O)[C@H](CCCc1ccccc1)[C@H](C)N(O)C=O)C(C)(C)C` [GI254023X] was tested, and the “toxic effect (mitochondrial potential, JC-1)” value [1] was “did not exert any toxic effect” and the “increase of NK cell killing” value [2] was 2–3 fold.

In the case of `NC(=O)NCCC[C@@H](NS(=O)(=O)c1ccc(OCc2cc(Br)cc(Br)c2)cc1)C(=O)NO` [JG26], the pIC50 [3] was 5.79, the pIC50 [4] was 6.82 and the “toxic effect (mitochondrial potential, JC-1)” value [1] was “did not exert any toxic effect”. The pIC50 [5] was 4.71, the “increase of NK cell killing” value [2] was 2–3 fold and the pIC50 [6] was 6.62.

With `[Na+].[Na+].[Na+].[O]=[V]([O-])([O-])[O-]` [Na3VO4, sodium orthovanadate] the “toxicity (JC1 staining)” value ([1]; HL cell lines, 100 μM as pervanadate, 40 min at 37°C (not shown)) was “not toxic”.
